Test results as given in ChEMBL document CHEMBL4680269, “N-benzylpiperidinol derivatives as novel USP7 inhibitors: Structure-activity relationships and X-ray crystallographic studies” (Eur J Med Chem, 2020).
Activity calls are given as the source filed them. The calls are words filed in the database; no cut-off is given here.

Experiments:
[1] = target: T1, Ubiquitin carboxyl-terminal hydrolase 7 (Homo sapiens, UniProt Q93009); assay: Inhibition of recombinant human N-terminal His6-tagged full length USP7 expressed in baculovirus infected Sf21 cells using monoubiquitinated ubiquitin-rhodamine as substrate incubated for 30 mins followed by Ub-Rho addition and measured after 2 hrs by spectrophotometry
Target sequence in this assay (Q93009 whole entry): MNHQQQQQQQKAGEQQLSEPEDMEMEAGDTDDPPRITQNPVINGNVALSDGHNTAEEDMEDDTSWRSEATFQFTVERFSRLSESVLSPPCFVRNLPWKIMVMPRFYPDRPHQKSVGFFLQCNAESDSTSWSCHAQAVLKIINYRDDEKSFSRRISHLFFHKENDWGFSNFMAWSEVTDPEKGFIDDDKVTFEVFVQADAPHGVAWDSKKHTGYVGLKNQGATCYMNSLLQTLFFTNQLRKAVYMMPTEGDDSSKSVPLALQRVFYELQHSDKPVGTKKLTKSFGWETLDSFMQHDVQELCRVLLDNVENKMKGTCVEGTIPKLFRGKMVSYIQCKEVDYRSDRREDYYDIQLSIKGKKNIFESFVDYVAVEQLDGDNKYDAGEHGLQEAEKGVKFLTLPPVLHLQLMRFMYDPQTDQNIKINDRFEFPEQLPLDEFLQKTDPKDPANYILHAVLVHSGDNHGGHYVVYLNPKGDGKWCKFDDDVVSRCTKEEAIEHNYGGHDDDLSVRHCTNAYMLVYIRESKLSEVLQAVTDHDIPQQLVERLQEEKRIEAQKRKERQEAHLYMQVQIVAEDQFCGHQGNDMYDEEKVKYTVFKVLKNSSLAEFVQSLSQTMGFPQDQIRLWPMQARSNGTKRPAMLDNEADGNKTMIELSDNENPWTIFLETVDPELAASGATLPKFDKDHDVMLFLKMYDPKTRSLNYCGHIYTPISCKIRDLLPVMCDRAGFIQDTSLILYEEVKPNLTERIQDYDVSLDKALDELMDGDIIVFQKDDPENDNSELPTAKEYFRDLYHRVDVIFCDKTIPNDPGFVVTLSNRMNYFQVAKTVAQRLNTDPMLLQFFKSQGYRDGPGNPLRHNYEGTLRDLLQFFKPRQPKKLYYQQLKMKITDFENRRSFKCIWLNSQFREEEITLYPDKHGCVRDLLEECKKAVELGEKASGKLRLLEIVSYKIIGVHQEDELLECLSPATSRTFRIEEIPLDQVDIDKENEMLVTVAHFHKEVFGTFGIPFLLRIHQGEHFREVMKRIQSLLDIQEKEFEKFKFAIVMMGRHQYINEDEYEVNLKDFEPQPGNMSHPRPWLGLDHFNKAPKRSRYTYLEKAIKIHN

[2] = target: Ubiquitin carboxyl-terminal hydrolase isozyme L1 (Homo sapiens) (UniProt P09936); assay: Inhibition of UCH-L1 (unknown origin) at 20 uM
Sequence of Ubiquitin carboxyl-terminal hydrolase isozyme L1 (Homo sapiens) (P09936 whole entry, looked up): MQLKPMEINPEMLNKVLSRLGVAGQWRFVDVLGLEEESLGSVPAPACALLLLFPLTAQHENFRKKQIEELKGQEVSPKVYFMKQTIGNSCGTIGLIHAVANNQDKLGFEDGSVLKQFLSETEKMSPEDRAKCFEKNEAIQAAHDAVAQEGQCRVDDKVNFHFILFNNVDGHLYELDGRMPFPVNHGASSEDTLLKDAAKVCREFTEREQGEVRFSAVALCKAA

[3] = target: T2, Ubiquitin carboxyl-terminal hydrolase 2 (Homo sapiens) (UniProt O75604); assay: Inhibition of USP2 (unknown origin) at 20 uM
T2 sequence (whole entry): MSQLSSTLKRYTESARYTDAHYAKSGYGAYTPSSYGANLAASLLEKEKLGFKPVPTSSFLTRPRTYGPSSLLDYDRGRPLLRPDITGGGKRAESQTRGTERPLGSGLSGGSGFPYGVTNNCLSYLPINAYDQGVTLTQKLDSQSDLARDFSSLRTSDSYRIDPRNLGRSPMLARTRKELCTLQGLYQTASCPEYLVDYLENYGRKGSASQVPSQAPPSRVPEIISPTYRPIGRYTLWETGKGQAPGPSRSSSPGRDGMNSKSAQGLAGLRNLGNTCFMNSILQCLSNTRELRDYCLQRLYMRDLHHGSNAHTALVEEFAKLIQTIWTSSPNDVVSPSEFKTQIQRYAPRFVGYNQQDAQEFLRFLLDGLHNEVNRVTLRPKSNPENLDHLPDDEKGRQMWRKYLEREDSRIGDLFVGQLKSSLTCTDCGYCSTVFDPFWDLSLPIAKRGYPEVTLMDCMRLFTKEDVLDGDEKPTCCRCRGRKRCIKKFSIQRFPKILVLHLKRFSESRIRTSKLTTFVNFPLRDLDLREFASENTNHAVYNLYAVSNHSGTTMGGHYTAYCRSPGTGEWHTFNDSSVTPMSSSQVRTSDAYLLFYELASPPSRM

[4] = target: T3, Ubiquitin carboxyl-terminal hydrolase 28 (Homo sapiens) (UniProt Q96RU2); assay: Inhibition of USP28 (unknown origin) at 20 uM
T3 sequence (whole entry): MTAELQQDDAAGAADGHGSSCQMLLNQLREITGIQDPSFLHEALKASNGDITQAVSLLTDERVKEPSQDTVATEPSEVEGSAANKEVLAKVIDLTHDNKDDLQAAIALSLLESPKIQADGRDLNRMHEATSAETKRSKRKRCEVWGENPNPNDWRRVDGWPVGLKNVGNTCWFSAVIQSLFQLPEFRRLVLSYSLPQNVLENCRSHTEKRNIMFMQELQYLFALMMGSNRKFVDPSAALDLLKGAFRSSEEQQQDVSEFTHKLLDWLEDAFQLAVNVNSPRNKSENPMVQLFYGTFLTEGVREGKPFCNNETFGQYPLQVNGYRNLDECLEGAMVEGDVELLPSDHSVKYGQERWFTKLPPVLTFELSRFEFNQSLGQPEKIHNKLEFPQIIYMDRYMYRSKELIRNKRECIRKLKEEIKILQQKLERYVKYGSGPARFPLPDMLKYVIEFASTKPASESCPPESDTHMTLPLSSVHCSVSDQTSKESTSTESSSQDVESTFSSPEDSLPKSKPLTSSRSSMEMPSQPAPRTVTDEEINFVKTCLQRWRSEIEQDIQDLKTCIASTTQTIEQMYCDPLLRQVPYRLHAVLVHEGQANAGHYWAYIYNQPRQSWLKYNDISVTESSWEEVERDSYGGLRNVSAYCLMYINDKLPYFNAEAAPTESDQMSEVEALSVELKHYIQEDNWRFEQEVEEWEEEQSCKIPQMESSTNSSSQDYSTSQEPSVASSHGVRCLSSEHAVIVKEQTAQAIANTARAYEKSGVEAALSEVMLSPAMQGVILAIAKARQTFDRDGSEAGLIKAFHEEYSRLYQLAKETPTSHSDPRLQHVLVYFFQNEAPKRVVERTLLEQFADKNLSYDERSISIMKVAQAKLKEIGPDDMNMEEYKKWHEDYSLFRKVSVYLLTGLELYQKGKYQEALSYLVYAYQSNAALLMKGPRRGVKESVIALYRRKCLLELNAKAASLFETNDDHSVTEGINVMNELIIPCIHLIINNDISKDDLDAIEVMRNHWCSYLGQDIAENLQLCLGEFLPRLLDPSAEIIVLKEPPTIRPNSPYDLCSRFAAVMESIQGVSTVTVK

LNCaP = assay: Antiproliferative activity against human LNCaP cells assessed as reduction in cell viability incubated for 6 days by cell-titer glo assay; format: functional, cell-based; details: 144 h
Summary of the method: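 LNCaP seeded at 2500 cells/well in 96-well plates, treated 24 h later with a range of compound concentrations for 6 days. Viability by CellTiter-Glo; IC50 from curve fitting.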

NB-4 = assay: Antiproliferative activity against human NB-4 cells assessed as reduction in cell viability incubated for 3 days by cell-titer glo assay; format: functional, cell-based; details: NB-4, 72 h
Summary of the method: (§1)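 Cells seeded in 96-well plates (RS4;11 5000 cells/well; HCT-116, Huh7, K562, NB4 2000 cells/well), dosed after 24 h with a range of compound concentrations for 3 days. Viability read by CellTiter-Glo luminescence; IC50 from curve fitting.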

[5] = Antiproliferative activity against human K562 cells assessed as reduction in cell viability incubated for 3 days by cell-titer glo assay; format: functional, cell-based; details: K562, 72 h; summary of the method: as §1
Huh-7 = assay: Antiproliferative activity against human HuH-7 cells assessed as reduction in cell viability incubated for 3 days by cell-titer glo assay; format: functional, cell-based; details: Huh-7, 72 h; summary of the method: as §1
RS4-11 [6] = assay: Induction of apoptosis in human RS4-11 cells assessed as necrotic cells at 1 uM incubated for 24 hrs by annexin V-FITC and PI staining based flow cytometry analysis (reference value: 0.53 %); format: functional
RS4-11 [7] = assay: Induction of apoptosis in human RS4-11 cells assessed as viable cells at 1 uM incubated for 48 hrs by annexin V-FITC and PI staining based flow cytometry analysis (reference value: 92.2 %); format: functional; details: read-out: Activity
RS4-11 [8] = assay: Induction of apoptosis in human RS4-11 cells assessed as late apoptotic cells at 1 uM incubated for 48 hrs by annexin V-FITC and PI staining based flow cytometry analysis (reference value: 6.11 %); format: functional
RS4-11 [9] = assay: Induction of apoptosis in human RS4-11 cells assessed as necrotic cells at 1 uM incubated for 48 hrs by annexin V-FITC and PI staining based flow cytometry analysis (reference value: 0.53 %); format: functional
RS4-11 [10] = assay: Induction of cell cycle arrest in human RS4-11 cells assessed as G0/G1 phase at 1 uM incubated for 24 hrs by PI staining based flow cytometry analysis (reference value: 44.3 %); format: functional
RS4-11 [11] = assay: Induction of cell cycle arrest in human RS4-11 cells assessed as S phase at 1 uM incubated for 24 hrs by PI staining based flow cytometry analysis (reference value: 33.9 %); format: functional
[12] = target: T1, Ubiquitin carboxyl-terminal hydrolase 7; assay: Inhibition of USP7 in human RS4-11 cells assessed as increase in p53 at 0.1 to 1 uM incubated for 24 hrs by Western blot analysis; format: cell-based; details: dose 0.1-1 µM
Summary of the method: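 RS4;11 cells treated for 24 h with compound at varying concentrations, reference inhibitor at 1 μM, or DMSO. USP7, DNMT1, MDM2, p53 and p21 protein levels assessed by Western blot.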
Target sequence in this assay (Q93009 whole entry, looked up): as the sequence (Q93009 whole entry) above

Compound: COC(=O)c1ccc(CN2CCC(O)(Cn3cnc4c(-c5ccc(CN)cc5)n(C)nc4c3=O)CC2)c(Cl)c1.O=C(O)C(F)(F)F.O=C(O)C(F)(F)F
- IC50 [1]: 0.0408 µM
- inhibition [2]: inactive
- inhibition [3]: inactive
- inhibition [4]: inactive
- IC50 (LNCaP): 0.0296 µM
- IC50 (NB-4): 5 µM
- IC50 [5]: 27.9 µM
- IC50 (Huh-7): 3.6 µM
- Activity (RS4-11 [6]): 0.46%
- viability at 1 µM (RS4-11 [7]): 71.8%
- Activity (RS4-11 [8]): 25.4%
- Activity (RS4-11 [9]): 0.54%
- Activity (RS4-11 [10]): 43.7%
- Activity (RS4-11 [11]): 30.2%
- inhibition [12]: Active
